A selection: hits, their analogues and other compounds. The true share with any hit is near 5.7%.
T cruzi inh: T. cruzi replication inhibition | T. cruzi beta-gal in NIH3T3, luminescence, 90 h | inhibition, % (no concentration beside the values) | AID 1885 | 300,000 compounds, 1.4% hits;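 active = mean inhibition across valid replicates above about 55%, limit read from the data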;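 also: signal also drops with host cell toxicity which is not excluded here; 0% = plate median of DMSO wells and 100% = zero luminescence signal; higher percent means less beta-gal luminescence so fewer parasites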
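System: NIH/3T3 fibroblasts plus reporter T. cruzi. Medium: DMEM plus 2% FBS. Probe or stimulus: 5000 reporter trypomastigotes per well. Compound: single 50 nL compound addition per well in DMSO. Incubation: co-culture of at least 90 h after 3 h attachment. Detection: GalScreen β-gal luminescence, detergent lysis, 60 min. Evaluation: parasite load inhibition, %.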
Beta apoptosis: beta cell apoptosis inhibition | INS-1E cytokine-induced death, ATP luminescence, 48 h; percent of positive-control rescue, neutral wells zero | protection from apoptosis, % (concentration not given with the values) | 300,000 compounds, 0.8% hits | AID 435005;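 active = Every replicate reaches about 75%, or at least half do and their mean reaches it too, limit read from the data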;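 also: 0% = cytokine-treated negative control wells and 100% = positive control rescue; higher means more ATP so stronger rescue from cytokine killing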
Mdm2 MdmX PPI: inhibitors of human Mdm2/MdmX interaction; O15151+Q00987; 330,000 compounds, 3% hits; SaOS-2 split-luciferase Mdm2/MdmX complementation, luminescence; inhibition, % at 8 µM;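 active = inhibition of at least 50% at 8 µM in the primary screen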
Calb FLC: C. albicans growth modulation with fluconazole. 300,000 compounds, 0.57% hits. growth inhibition, % (no concentration beside the values). C. albicans CaCi-2 + fluconazole, Alamar Blue growth, 48 h;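 active = growth inhibition above about 58% in most replicates, limit read from the data, passing the limit was not always enough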;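 also: all wells also contain fluconazole at 8 µg/ml as a sub-toxic cotreatment; 0% = median of DMSO wells and 100% = median of geldanamycin control wells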
CSC inhib: cancer stem cell inhibition. cancer stem cell-like cells viability, luminescence. 300,000 compounds, 1.1% hits. inhibition, % at 7.5 µM; in the data active = inhibition above about 75%; tested in HMLE shEcad cells
SKKanGAS inh: inhibitors of SKKanGAS S. pyogenes growth in kanamycin (SK-promoter or general growth effect) | BacTiter-Glo, 6 h | inhibition, % at 7.5 µM | 300,000 compounds, 1.3% hits | AID 1662;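 active = mean replicate score, as percent of positive control median, at least 50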;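 also: strain carries kanamycin resistance gene driven by streptokinase promoter and grows in 40 µg/ml kanamycin; loss of luminescence reflects streptokinase promoter inhibition or plain growth inhibition; 0% = median of DMSO wells and 100% = positive control at its reference dose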
Mdm2 MdmX conf: human Mdm2/MdmX binding inhibition, confirmed | luminescent assay | shares compounds with Mdm2 MdmX PPI | inhibition, % at 8 µM | 10,000 compounds, 55% hits; in the data active = inhibition above about 40%
FLuc counter: full-length luciferase inhibition in Mdm2/MdmX counter-screen; shares compounds with Mdm2 MdmX PPI; SaOS-2 full-length luciferase counterscreen, luminescence; inhibition, % at 8 µM; 6,200 compounds, 77% hits; AID 504607;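 active = mean inhibition at 8 µM reaching about 37%, which flags the compound as non-specific, limit read from the data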;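 also: p53-null SaOS-2 cells with luciferase driven by a doxycycline-inducible promoter; compound on cells about two nights before reading with doxycycline added after day one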
* = called active by the depositor; ? = inconclusive; · = not tested or not shown; ! = a repeat was not active.

SMILES	T cruzi inh	Beta apoptosis	Mdm2 MdmX PPI	Calb FLC	CSC inhib	SKKanGAS inh	Mdm2 MdmX conf	others
CC(C)(Oc1ccc(Cl)cc1)C(=O)NCC1CCCO1 (stereo not drawn)	1.0	-2.0	-4.8	5.9	-7.5	-1.7	·
COc1cc2c(cc1OC)CN(C(C)C(=O)N1CCc3ccccc31)CC2 (stereo not drawn)	12.3	2.5	52.0*	·	-1.3	-7.3	34.4	FLuc counter=84.1*
CCOc1ccccc1Nc1nnc(SC(C)C(=O)Nc2nc(-c3ccccc3)cs2)s1 (stereo not drawn)	8.9	5.3	86.0*	-6.6	24.3	1.2	78.7*	FLuc counter=35.2
Cc1nc(Cl)c(C(=O)NC(=O)Nc2cccc(C(F)(F)F)c2)c(C)c1[N+](=O)[O-]	0.1	37.6	57.1*	0.3	·	16.4	17.3
COc1ccc(NC(=O)c2ccccc2NC(=O)CSc2ccc(Cl)cc2)cc1	-15.9	4.4	83.9*	-4.7	-5.9	-6.9	43.0*	FLuc counter=70.7*
Cc1ccccc1/C=N/NC(=O)Cc1ccc(Cl)cc1	0.7	-1.9	16.9	-9.1	-7.2	-0.7	·
CCn1c(=S)[nH]c2cc(S(=O)(=O)N3CCCCC3)ccc21	12.4	-39.1	81.9*	18.5	1.3	1.9	49.5*	FLuc counter=84.4*
c1ccc(Nc2nc(N3CCCCC3)nc(N3CCNCC3)n2)cc1	29.7	5.4	61.5*	-27.4	-0.8	7.2	30.0
CC(C)(C)C1C/C(=C/c2ccccn2)C(=O)/C(=C/c2ccccn2)C1 (stereo not drawn)	40.3	109.0*	99.5*	0.6	66.6	4.6	99.9*	FLuc counter=51.2*
Cc1nn(Cc2ccccc2Cl)c(C)c1C(=O)Nc1nnc(C2CC2)s1	-1.9	·	79.3*	-4.4	52.8	5.8	7.3
COC(=O)c1ccc(C(C(=O)NC2CCCCC2)N(Cc2ccc(F)cc2)C(=O)Cc2cccs2)cc1 (stereo not drawn)	13.0	2.2	14.7	-3.1	3.7	18.2	·
Cc1cc(C)c2c(n1)SCC(=O)N2CC(=O)Nc1c(C)cccc1C	4.9	-3.8	11.7	2.2	·	-2.7	·
Cc1noc(C)c1COC(=O)[C@@H](NC(=O)c1ccccc1)C(C)C	-30.9	-0.1	2.8	-6.5	-2.9	-2.1	·
COc1ccc2[nH]c(=O)c(CN(Cc3cccs3)S(=O)(=O)c3c(C)ccc4nsnc34)cc2c1	6.0	·	63.6*	?	46.8	-8.9	67.5*	FLuc counter=73.2*
Cc1cc(C)n2nc(SCC(=O)NC3CCCCC3C)nc2n1 (stereo not drawn)	-9.5	-1.8	·	-11.1	-3.8	-1.0	·
Cc1noc(-c2ccc(C(F)(F)F)cc2)c1NC(=O)Nc1ccc(Cl)cc1	-1.7	104.9*	94.7*	-7.3	52.1	33.4	75.7*	FLuc counter=24.2
CCOC(=O)c1c(C)[nH]c(C(=O)OCC(=O)Nc2cc(C)c(Cl)cc2OC)c1C	-14.5	10.3	53.9*	-3.5	7.0	7.5	19.2
Cc1ccc(S(=O)(=O)CC(=O)Nc2ccc(Cl)cn2)cc1	-5.5	-6.5	6.3	37.1	-11.9	-0.6	·
N/C(=N/OC(=O)c1cccc([N+](=O)[O-])c1)c1cccc([N+](=O)[O-])c1	-0.9	-7.1	2.2	-4.4	10.1	0.5	·
CS(=O)(=O)c1ccc(Cl)c(C(=O)Nc2ccc3nc(N4CCOCC4)sc3c2)c1	·	-0.1	12.7	·	·	·	·
COc1cc(/C=C2\CCOC2=O)cc(OC)c1OC	-8.5	-8.3	0.3	6.0	-0.1	-3.2	·
CCC(=O)Nc1ccc(N2CCN(C(=O)c3ccccc3C)CC2)cc1	1.6	-7.4	0.8	5.5	-1.4	-11.1	·
CC1=NOC(=O)/C1=C\c1ccc(-c2ccc(Br)cc2)o1	19.4	·	·	-0.9	·	20.3	·
COc1cccc(C(=O)NCCNC(=O)c2ccc(C)nc2)c1	5.4	0.5	4.7	0.4	-5.8	1.1	·
N#Cc1ccc(-c2nc3ccc(Br)cc3c(=O)n2O)cc1	-10.0	8.2	17.9	-5.2	20.7	4.9	·
Cn1nc([N+](=O)[O-])nc1Oc1ccc2ccccc2c1	47.2	-13.7	16.1	8.8	-6.8	1.9	·
CCCc1nc(SCC(=O)N2c3ccccc3CC2C)c2c(C)c(C)sc2n1 (stereo not drawn)	31.6	2.5	65.9*	-12.5	18.8	41.2	25.5

Screens deposited in PubChem by several laboratories.
